Experimental data as given in ChEMBL document CHEMBL4004891, “Antioxidant Properties of Novel Dimers Derived from Natural β-Elemene through Inhibiting H2O2-Induced Apoptosis” (ACS Med Chem Lett, 2017).
Activity calls are given as the source filed them. The rule behind the calls is not given here.

What was measured:
[1] = system: HUVEC; test: Cytoprotective activity against H2O2-induced cell injury in HUVEC assessed as cell survival at 0.1 uM pretreated for 24 hrs followed by H2O2-stimulation after 2 hrs by MTT assay (reference value: 60.21%); assay type: functional; conditions: Homo sapiens, read-out: Survival
[2] = system: HUVEC; test: Cytoprotective activity against H2O2-induced cell injury in HUVEC assessed as inhibition of apoptosis by measuring early apoptotic cells at 10 uM pretreated for 24 hrs followed by H2O2-stimulation after 2 hrs by Annexin-V-APC/7AAD staining based flow cytometry (reference value: 34.96%); assay type: functional, Homo sapiens; design: scale not given: the % may be the effect or the level left
[3] = system: HUVEC; test: Cytoprotective activity against H2O2-induced cell injury in HUVEC assessed as level of reactive oxygen species by measuring fluorescence intensity at 0.1 to 10 uM pretreated for 24 hrs followed by H2O2-stimulation after 2 hrs by DCFH-DA staining based fluorescence assay (reference value: 3.3); assay type: functional, Homo sapiens
[4] = target: c-Jun N-terminal kinase, JNK (Homo sapiens) (UniProt P45983+P53779+P45984); test: Inhibition of H2O2-induced JNK phosphorylation in HUVEC pretreated for 24 hrs followed by H2O2-stimulation after 2 hrs by western blot analysis
[5] = system: HUVEC; test: Effect on total ERK1/2 protein level in HUVEC at 0.1 to 10 uM pretreated for 24 hrs followed by H2O2-stimulation for 2 hrs by western blot analysis; assay type: cell-based; conditions: human
[6] = system: HUVEC; test: Cytoprotective activity against H2O2-induced cell injury in HUVEC assessed as decrease in LDH release pretreated for 24 hrs followed by H2O2-stimulation after 2 hrs; assay type: functional, cell-based; conditions: Homo sapiens
Method in brief: (§1)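 Pretreatment 24 h at 0.1, 1 and 10 μM before 0.5 mM H2O2 for 2 h in HUVECs; LDH release, MDA content, SOD activity and NO secretion then measured.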

[7] = system: HUVEC; test: Effect on total JNK protein level in HUVEC at 0.1 to 10 uM pretreated for 24 hrs followed by H2O2-stimulation for 2 hrs by western blot analysis; assay type: cell-based; conditions: human
[8] = system: HUVEC; test: Cytoprotective activity against H2O2-induced cell injury in HUVEC assessed as inhibition of apoptosis by measuring viable cells at 10 uM pretreated for 24 hrs followed by H2O2-stimulation after 2 hrs by Annexin-V-APC/7AAD staining based flow cytometry (reference value: 53.8%); assay type: functional, Homo sapiens
[9] = system: HUVEC; test: Cytoprotective activity against H2O2-induced cell injury in HUVEC assessed as inhibition of apoptosis by measuring viable cells at 0.1 uM pretreated for 24 hrs followed by H2O2-stimulation after 2 hrs by Annexin-V-APC/7AAD staining based flow cytometry (reference value: 53.8%); assay type: functional, Homo sapiens
[10] = system: HUVEC; test: Cytoprotective activity against H2O2-induced cell injury in HUVEC assessed as increase in nitric oxide level pretreated for 24 hrs followed by H2O2-stimulation after 2 hrs by DAF-FM-DA probe based fluorescent imaging analysis; assay type: functional; conditions: Homo sapiens; method in brief: as §1
[11] = system: HUVEC; test: Effect on total p38 MAPK protein level in HUVEC at 0.1 to 10 uM pretreated for 24 hrs followed by H2O2-stimulation for 2 hrs by western blot analysis; assay type: cell-based; conditions: human
[12] = system: HUVEC; test: Cytoprotective activity against H2O2-induced cell injury in HUVEC assessed as inhibition of apoptosis by measuring viable cells at 1 uM pretreated for 24 hrs followed by H2O2-stimulation after 2 hrs by Annexin-V-APC/7AAD staining based flow cytometry (reference value: 53.8%); assay type: functional, Homo sapiens
[13] = system: HUVEC; test: Cytoprotective activity against H2O2-induced cell injury in HUVEC assessed as inhibition of apoptosis by measuring necrotic cells at 1 uM pretreated for 24 hrs followed by H2O2-stimulation after 2 hrs by Annexin-V-APC/7AAD staining based flow cytometry (reference value: 0.45%); assay type: functional, Homo sapiens; design: scale not given: the % may be the effect or the level left
[14] = system: HUVEC; test: Cytoprotective activity against H2O2-induced cell apoptosis in HUVEC pretreated for 24 hrs followed by H2O2-stimulation for 2 hrs by Annexin-V-APC/7AAD staining based flow cytometry; assay type: functional; conditions: Homo sapiens
[15] = system: HUVEC; test: Cytoprotective activity against H2O2-induced cell injury in HUVEC assessed as inhibition of apoptosis by measuring early apoptotic cells at 1 uM pretreated for 24 hrs followed by H2O2-stimulation after 2 hrs by Annexin-V-APC/7AAD staining based flow cytometry (reference value: 34.96%); assay type: functional, Homo sapiens; design: scale not given: the % may be the effect or the level left
[16] = system: HUVEC; test: Cytoprotective activity against H2O2-induced cell injury in HUVEC assessed as decrease in MDA level pretreated for 24 hrs followed by H2O2-stimulation after 2 hrs; assay type: functional, cell-based; conditions: Homo sapiens; method in brief: as §1
[17] = system: HUVEC; test: Cytoprotective activity against H2O2-induced cell injury in HUVEC assessed as decrease in level of reactive oxygen species pretreated for 24 hrs followed by H2O2-stimulation after 2 hrs by DCFH-DA staining based fluorescence assay; assay type: functional; conditions: Homo sapiens
Method in brief: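 DCF fluorescence imaging in HUVECs with or without pretreatment, exposed to H2O2; intensity expressed as percentage of control group fluorescence; means ± SD, n = 3.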

[18] = system: HUVEC; test: Cytoprotective activity against H2O2-induced cell injury in HUVEC assessed as inhibition of apoptosis by measuring early apoptotic cells at 0.1 uM pretreated for 24 hrs followed by H2O2-stimulation after 2 hrs by Annexin-V-APC/7AAD staining based flow cytometry (reference value: 34.96%); assay type: functional, Homo sapiens; design: scale not given: the % may be the effect or the level left
[19] = system: HUVEC; test: Cytoprotective activity against H2O2-induced cell injury in HUVEC assessed as inhibition of apoptosis by measuring late apoptotic cells at 1 uM pretreated for 24 hrs followed by H2O2-stimulation after 2 hrs by Annexin-V-APC/7AAD staining based flow cytometry (reference value: 10.78%); assay type: functional, Homo sapiens; design: scale not given: the % may be the effect or the level left
[20] = system: HUVEC; test: Cytoprotective activity against H2O2-induced cell injury in HUVEC assessed as cell survival at 10 uM pretreated for 24 hrs followed by H2O2-stimulation after 2 hrs by MTT assay (reference value: 60.21%); assay type: functional; conditions: Homo sapiens, read-out: Survival
[21] = system: HUVEC; test: Cytoprotective activity against H2O2-induced cell injury in HUVEC assessed as increase in SOD activity pretreated for 24 hrs followed by H2O2-stimulation after 2 hrs; assay type: functional, cell-based; conditions: Homo sapiens; method in brief: as §1
[22] = system: HUVEC; test: Cytoprotective activity against H2O2-induced cell injury in HUVEC assessed as inhibition of apoptosis by measuring necrotic cells at 10 uM pretreated for 24 hrs followed by H2O2-stimulation after 2 hrs by Annexin-V-APC/7AAD staining based flow cytometry (reference value: 0.45%); assay type: functional, Homo sapiens; design: scale not given: the % may be the effect or the level left
[23] = target: Mitogen-activated protein kinase; ERK1/ERK2 (Homo sapiens) (UniProt P27361+P28482); test: Inhibition of H2O2-induced ERK1/2 phosphorylation in HUVEC pretreated for 24 hrs followed by H2O2-stimulation after 2 hrs by western blot analysis; assay type: protein assay
Mitogen-activated protein kinase; ERK1/ERK2 (Homo sapiens), sequence (P27361 whole entry, looked up): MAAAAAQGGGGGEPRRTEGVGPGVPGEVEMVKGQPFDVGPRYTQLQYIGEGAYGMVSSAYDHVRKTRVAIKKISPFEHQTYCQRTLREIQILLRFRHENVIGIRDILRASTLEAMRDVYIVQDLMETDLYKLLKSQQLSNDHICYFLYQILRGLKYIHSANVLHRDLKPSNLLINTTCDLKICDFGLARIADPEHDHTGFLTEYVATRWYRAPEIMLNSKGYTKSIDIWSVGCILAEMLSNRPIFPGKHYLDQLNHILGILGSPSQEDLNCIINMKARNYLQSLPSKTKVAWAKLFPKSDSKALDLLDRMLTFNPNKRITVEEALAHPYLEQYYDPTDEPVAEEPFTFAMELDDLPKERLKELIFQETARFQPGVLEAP
Mitogen-activated protein kinase; ERK1/ERK2 (Homo sapiens), sequence (P28482 whole entry, looked up): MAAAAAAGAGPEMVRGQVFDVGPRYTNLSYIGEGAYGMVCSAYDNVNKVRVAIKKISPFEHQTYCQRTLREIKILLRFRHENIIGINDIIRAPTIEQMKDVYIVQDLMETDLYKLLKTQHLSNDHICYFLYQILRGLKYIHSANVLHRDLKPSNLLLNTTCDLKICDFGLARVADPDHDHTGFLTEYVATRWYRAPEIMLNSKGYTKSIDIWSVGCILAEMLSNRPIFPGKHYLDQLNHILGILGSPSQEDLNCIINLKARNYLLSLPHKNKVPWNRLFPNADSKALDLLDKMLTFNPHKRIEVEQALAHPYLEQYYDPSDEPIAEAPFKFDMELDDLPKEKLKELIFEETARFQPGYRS

[24] = system: HUVEC; test: Cytoprotective activity against H2O2-induced cell injury in HUVEC assessed as cell survival at 0.01 uM pretreated for 24 hrs followed by H2O2-stimulation after 2 hrs by MTT assay (reference value: 60.21%); assay type: functional; conditions: Homo sapiens, read-out: Survival
[25] = target: MAP kinase p38 (Homo sapiens) (UniProt O15264+Q15759+Q16539+P53778); test: Inhibition of H2O2-induced p38 phosphorylation in HUVEC pretreated for 24 hrs followed by H2O2-stimulation after 2 hrs by western blot analysis
[26] = system: HUVEC; test: Cytoprotective activity against H2O2-induced cell injury in HUVEC assessed as inhibition of apoptosis by measuring late apoptotic cells at 10 uM pretreated for 24 hrs followed by H2O2-stimulation after 2 hrs by Annexin-V-APC/7AAD staining based flow cytometry (reference value: 10.78%); assay type: functional, Homo sapiens; design: scale not given: the % may be the effect or the level left
[27] = system: HUVEC; test: Cytoprotective activity against H2O2-induced cell injury in HUVEC assessed as increase in cell survival pretreated for 24 hrs followed by H2O2-stimulation after 2 hrs by MTT assay; assay type: functional, cell-based; conditions: Homo sapiens
Method in brief: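 MTT survival of H2O2-injured HUVECs after pretreatment at 10, 1, 0.1 and 0.01 μM; compared with H2O2-only model group; EC50 derived from concentration–response; means ± SD, n = 3.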

[28] = system: HUVEC; test: Cytoprotective activity against H2O2-induced cell injury in HUVEC assessed as increase in cell viability at 10 uM pretreated for 24 hrs followed by H2O2-stimulation after 2 hrs by MTT assay; assay type: functional, cell-based; conditions: Homo sapiens
[29] = system: HUVEC; test: Cytoprotective activity against H2O2-induced cell injury in HUVEC assessed as inhibition of apoptosis by measuring late apoptotic cells at 0.1 uM pretreated for 24 hrs followed by H2O2-stimulation after 2 hrs by Annexin-V-APC/7AAD staining based flow cytometry (reference value: 10.78%); assay type: functional, Homo sapiens; design: scale not given: the % may be the effect or the level left
[30] = system: HUVEC; test: Cytoprotective activity against H2O2-induced cell injury in HUVEC assessed as cell survival at 1 uM pretreated for 24 hrs followed by H2O2-stimulation after 2 hrs by MTT assay (reference value: 60.21%); assay type: functional; conditions: Homo sapiens, read-out: Survival
[31] = system: HUVEC; test: Cytoprotective activity against H2O2-induced cell injury in HUVEC assessed as inhibition of apoptosis by measuring necrotic cells at 0.1 uM pretreated for 24 hrs followed by H2O2-stimulation after 2 hrs by Annexin-V-APC/7AAD staining based flow cytometry (reference value: 0.45%); assay type: functional, Homo sapiens; design: scale not given: the % may be the effect or the level left
[32] = system: HUVEC; test: Cytotoxicity against HUVEC assessed as increase in cell viability at 0.1 to 50 uM after 24 hrs by MTT assay relative to control; assay type: cell-based; conditions: human
Method in brief: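 Normal HUVECs incubated 24 h with 0.1−50 μM, no H2O2; viability by MTT assay; means ± SD, n = 3.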

C=C[C@]1(C)CC[C@@H](C(=C)COC(=O)/C=C/C(=O)OCC(=C)[C@@H]2CC[C@@](C)(C=C)[C@H](C(=C)C)C2)C[C@H]1C(=C)C
viability at 0.1 µM [1]: 76.7% | Activity [2]: 12.82% | Flu intensity [3]: 1.16 - 2.4 | inhibition [4]: Dose-dependent effect | Activity [5]: Non-Toxic | Activity [6]: Dose-dependent effect | Activity [7]: Non-Toxic | Activity [8]: 71.78% | Activity [9]: 58.55% | Activity [10]: Dose-dependent effect | Activity [11]: Non-Toxic | Activity [12]: 68.31% | Activity [13]: 0.18% | Activity [14]: Dose-dependent effect | Activity [15]: 23.59% | Activity [16]: Dose-dependent effect | Activity [17]: Dose-dependent effect | Activity [18]: 30.92% | Activity [19]: 7.92% | viability at 10 µM [20]: 97% | Activity [21]: Dose-dependent effect | Activity [22]: 2.69% | inhibition [23]: Dose-dependent effect | viability at 0.01 µM [24]: 65.5% | inhibition [25]: Dose-dependent effect | Activity [26]: 12.71% | Activity [27]: Dose-dependent effect | EC50 [27]: 220 nM | Activity [28]: Active | Activity [29]: 10.22% | viability at 1 µM [30]: 85.5% | Activity [31]: 0.3% | Activity [32]: > 90%
